Experimental findings from PubChem BioAssay are described below.

Assay [1] in a line: reducers of endogenous Her2 protein level, primary screen, SKBR3 breast tumor cells, AlphaScreen, ATP viability (AID 461;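 active means Her2 level under about 52% in both replicate screens, with viability over 70% of control, limit read from the data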;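 on Her2 level: lower value means less Her2 protein in the cells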;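 on viability: percent of carrier control wells set as 100% viability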). To be noted: 18-24 h, measured here: SKBR3 viability, ATP luminescence, at 10 µM.
For assay [2], the target named is Receptor tyrosine-protein kinase erbB-2 (Homo sapiens) (UniProt P04626). Described as above. Particulars: 18-24 h, at 10 µM, stronger effect = lower value.
Sequence of Receptor tyrosine-protein kinase erbB-2 (Homo sapiens) (P04626 whole entry, looked up): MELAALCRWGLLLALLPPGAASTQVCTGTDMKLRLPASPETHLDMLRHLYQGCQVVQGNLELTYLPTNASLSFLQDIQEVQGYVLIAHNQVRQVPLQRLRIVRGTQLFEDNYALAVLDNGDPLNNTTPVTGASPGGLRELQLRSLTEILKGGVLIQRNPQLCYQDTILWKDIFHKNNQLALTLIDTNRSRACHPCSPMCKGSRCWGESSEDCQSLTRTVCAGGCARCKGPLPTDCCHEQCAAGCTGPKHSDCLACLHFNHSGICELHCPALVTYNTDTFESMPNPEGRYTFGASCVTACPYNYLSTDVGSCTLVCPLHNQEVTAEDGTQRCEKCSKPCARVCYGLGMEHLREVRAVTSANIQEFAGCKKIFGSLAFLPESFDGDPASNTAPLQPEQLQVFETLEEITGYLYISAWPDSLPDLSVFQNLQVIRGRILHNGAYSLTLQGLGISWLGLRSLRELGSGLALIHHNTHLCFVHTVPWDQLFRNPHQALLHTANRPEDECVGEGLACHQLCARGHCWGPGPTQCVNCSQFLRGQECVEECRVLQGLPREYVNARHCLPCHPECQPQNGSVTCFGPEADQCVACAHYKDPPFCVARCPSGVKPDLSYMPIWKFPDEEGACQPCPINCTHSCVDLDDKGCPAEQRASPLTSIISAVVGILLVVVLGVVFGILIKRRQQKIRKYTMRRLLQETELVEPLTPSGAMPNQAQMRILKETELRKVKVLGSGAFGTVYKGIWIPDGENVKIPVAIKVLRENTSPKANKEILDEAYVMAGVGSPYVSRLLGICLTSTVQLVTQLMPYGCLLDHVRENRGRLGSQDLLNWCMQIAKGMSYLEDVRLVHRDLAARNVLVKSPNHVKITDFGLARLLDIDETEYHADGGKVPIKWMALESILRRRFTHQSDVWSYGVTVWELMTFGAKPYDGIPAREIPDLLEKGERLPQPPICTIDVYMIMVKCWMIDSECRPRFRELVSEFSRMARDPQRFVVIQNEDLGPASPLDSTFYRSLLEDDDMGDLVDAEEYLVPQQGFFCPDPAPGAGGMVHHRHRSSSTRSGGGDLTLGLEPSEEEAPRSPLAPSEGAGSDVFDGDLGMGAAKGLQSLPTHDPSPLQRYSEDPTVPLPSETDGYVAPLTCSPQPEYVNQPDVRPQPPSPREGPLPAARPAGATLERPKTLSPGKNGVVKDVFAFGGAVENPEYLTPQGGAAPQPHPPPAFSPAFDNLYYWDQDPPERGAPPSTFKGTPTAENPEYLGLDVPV
A short description of assay [3]: SK-BR-3 cell growth inhibitors, pilot screen, 24 h, human (AID 572;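 active means viability at or below 10% of carrier control in both of two separate runs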;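 further: compound exposure lasted between 18 and 24 h rather than exactly 24 h; 100% = carrier-treated control wells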). Particulars: SK-BR-3 viability, CellTiter-Glo luminescence, at 10 µM, stronger effect = lower value.
Assay [4] can be described thus: HUVEC growth inhibition – cell-based, human, primary screen (AID 575;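 active means viability at or below 30% in both replicate assays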;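 further: 100% = median of untreated cell wells with 0.1% DMSO on each plate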). To be noted: HUVEC proliferation, CellTiter-Glo luminescence, 72 h; at 10 µM; stronger effect = lower value. The method, boiled down: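 Test system: primary human umbilical vein endothelial cells; medium: endothelial basal medium with 2% FBS plus growth supplements; dosing: 10 µM compound only; times: 72 h treatment at 37 °C; signal: CTG luminescence; read-out: % viability relative to median vehicle-well signal on each plate; control set: vehicle and MePR control wells; plate: 384-well, collagen-coated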

A short description of assay [5]: growth inhibitors of H69AR lung tumor, primary screen, human, duplicate replicates (AID 580).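 Further: 100% = mean luminescence of untreated wells and 0% = no signal.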 Particulars: H69AR lung tumor cells viability, ATP luminescence, 72 h; at 10 µM; stronger effect = lower value.
A short description of assay [6]: reversal of MRP1-mediated doxorubicin resistance, pilot screen, H69AR cells, doxorubicin co-treatment (AID 601;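 active means viability loss from added drug above about 55%, and viability with drug at most 40%, in both replicates, limit read from the data, passing the limit was not always enough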). To be noted: CellTiter-Glo, 72 h, at 10 µM; for differential viability (reversal): stronger effect = higher value.
Assay [7] is described as follows: 384-well plate pilot, post-Golgi transport modulator project, inhibition of yeast transport mutant growth (AID 636; in the data active means inhibition above about 31%). Particulars: absorbance 615 nm, about 18 h, stronger effect = higher value.
A short description of assay [8]: growth suppression of yeast trafficking mutant, preliminary HTS, modulators of trafficking downstream of Golgi apparatus project, 1536-format plate, OD 615 nm (AID 637; in the data active means inhibition above about 30%). Particulars: yeast transport mutant growth, absorbance 615 nm, 18 h; stronger effect = higher value.
Where [9] appears, read: H69AR cells + 2 uM doxorubicin, measured here: viability with 2 uM doxorubicin, stronger effect = lower value.
Where [10] appears, read: H69AR cells, compound alone cytotoxicity.

The source made the active and inactive calls.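 How the source made its calls, unless noted: active means viability at or under a set limit in both replicates, limit being median viability minus 3 SD (cut at about 48% in these data, passing the limit was not always enough); inconclusive means at or under the limit in just one replicate; inactive means at or above the limit in both replicates.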

As to `CCCn1c2ccccc2c2nnc(SCC(=O)OCC)nc21`, the viability was 95% in assay [1]; 95% (inactive) in assay [3]; 88.8% (inactive) in assay [4]; 91.2% (inactive) in assay [5]; 80.2% in assay [6] (setting [9]); 91.2% in assay [6] (setting [10]). In assay [2], the Her2 level was 78.5% (inactive). Further, the differential viability (reversal) in assay [6] (H69AR cells + 2 uM doxorubicin) is 11% (inactive). In addition, the inhibition in assay [7] is -0.66% (inactive); in assay [8], 3.64% (inactive).
On to `c1cncc(-c2nnc(-c3ccco3)o2)c1`, for which the viability was 106% in assay [1]; 106% (inactive) in assay [3]; 86.3% (inactive) in assay [4]; 105% (inactive) in assay [5]; 89% in assay [6] (setting [9]); 105% in assay [6] (setting [10]). Further, the Her2 level in assay [2] was 114% (inactive). For the same compound, in assay [6] (H69AR cells + 2 uM doxorubicin), the differential viability (reversal) is 16% (inactive). Further, the results for the inhibition in assay [7] and in assay [8] were -4.93% (inactive) and -7.58% (inactive), respectively.
With `CC(O)c1c(OCc2ccccc2)ncnc1OCc1ccccc1` (stereo not given), the viability was 83.5% in assay [1]; 83.5% (inactive) in assay [3]; 59.5% (inactive) in assay [4]; 93.8% (inactive) in assay [5]; 79.3% in assay [6] (setting [9]); 93.8% in assay [6] (setting [10]). For the same compound, in assay [2], the Her2 level is 82.5% (inactive). Besides, the differential viability (reversal) in assay [6] (H69AR cells + 2 uM doxorubicin) is 14.6% (inactive). The inhibition is -2.73% (inactive) in assay [7] and 1.48% (inactive) in assay [8].
As to `COC(=O)c1cc2ccsc2n1CC(=O)Nc1cc(C)cc(C)c1`, the viability in assay [1] was 96.5%; in assay [3], 96.5% (inactive); in assay [4], 64% (inactive); in assay [5], 84.8% (inactive); in assay [6] (setting [9]), 84.8%; in assay [6] (setting [10]), 84.8%. Further, the Her2 level in assay [2] was 124% (inactive). For the same compound, the differential viability (reversal) in assay [6] (H69AR cells + 2 uM doxorubicin) was -0.08% (inactive). Besides, the inhibition in assay [7] was 1.92% (inactive); in assay [8], 14.3% (inactive).
As to `O=C(COc1ccc(Cl)cc1)Nc1nc(-c2cccs2)cs1`, the viability in assay [1] is 96%; in assay [3], 96% (inactive); in assay [4], 79.9% (inactive); in assay [5], 77.5% (inactive); in assay [6] (setting [9]), 84.6%; in assay [6] (setting [10]) it was 77.5%. For the same compound, in assay [2], the Her2 level was 74.5% (inactive). Besides, the differential viability (reversal) in assay [6] (H69AR cells + 2 uM doxorubicin) is -7.15% (inactive). The inhibition in assay [7] is 3.55% (inactive); in assay [8], 0.18% (inactive).
On to `COC(=O)c1c(N)nc(C)n1-c1ccc(OC)cc1`, for which the viability was 86.5% in assay [1]; 86.5% (inactive) in assay [3]; 95.9% (inactive) in assay [4]; 96.1% (inactive) in assay [5]; 91.5% in assay [6] (setting [9]); 96.1% in assay [6] (setting [10]). The Her2 level in assay [2] was 91% (inactive). Moreover, in assay [6] (H69AR cells + 2 uM doxorubicin), the differential viability (reversal) was 4.61% (inactive). The inhibition in assay [7] was -3.33% (inactive); in assay [8], -3.77% (inactive).
On to `CCN(CC)CCNC(=O)CCn1c(=S)[nH]c2cc3c(cc2c1=O)OCO3`, for which the viability in assay [1] is 79%; in assay [3], 79% (inactive); in assay [4] it was 89.8% (inactive); in assay [5] it was 90.1% (inactive); in assay [6] (setting [9]) it was 89.8%; in assay [6] (setting [10]), 90.1%. Further, the Her2 level in assay [2] was 89.5% (inactive). In assay [6] (H69AR cells + 2 uM doxorubicin), the differential viability (reversal) was 0.295% (inactive). Besides, the inhibition is -4.59% (inactive) in assay [7] and -2.3% (inactive) in assay [8].
Regarding `O=C1CCc2cc(S(=O)(=O)N3CCC(C(=O)NCc4ccccn4)CC3)ccc2N1`, the viability in assay [1] is 81%; in assay [3], 81% (inactive); in assay [4], 98% (inactive); in assay [5] it was 96.7% (inactive); in assay [6] (setting [9]), 95.3%; in assay [6] (setting [10]), 96.7%. Besides, the Her2 level in assay [2] is 89% (inactive). In addition, the differential viability (reversal) in assay [6] (H69AR cells + 2 uM doxorubicin) is 1.42% (inactive). In addition, the inhibition in assay [7] is -0.4% (inactive); in assay [8], 14.4% (inactive).
For the compound `CCOC(=O)N1CCN(C(=O)CN2C(=O)COc3ccc(C)cc32)CC1`, the viability in assay [1] was 98%; in assay [3], 98% (inactive); in assay [4], 95.7% (inactive); in assay [5] it was 94.2% (inactive); in assay [6] (setting [9]) it was 92.3%; in assay [6] (setting [10]), 94.2%. Besides, in assay [2], the Her2 level was 94.5% (inactive). For the same compound, in assay [6] (H69AR cells + 2 uM doxorubicin), the differential viability (reversal) was 1.89% (inactive). Besides, the results for the inhibition in assay [7] and in assay [8] were -2.89% (inactive) and 6% (inactive), respectively.
Regarding `CCCCOC(=O)n1c(SCC(=O)N(CC)CC)nc2ccccc21`, the viability in assay [1] is 86%; in assay [3], 86% (inactive); in assay [4], 81.8% (inactive); in assay [5], 91.4% (inactive); in assay [6] (setting [9]) it was 89.6%; in assay [6] (setting [10]), 91.4%. Besides, the Her2 level in assay [2] is 97.5% (inactive). Moreover, in assay [6] (H69AR cells + 2 uM doxorubicin), the differential viability (reversal) is 1.75% (inactive). Further, the values for the inhibition in assay [7] and in assay [8] were -1.82% (inactive) and -4.29% (inactive), respectively.
As to `Cc1oc(-c2ccccc2F)nc1CS(=O)(=O)CC(=O)N1CCN(Cc2ccccc2)CC1`, the viability in assay [1] is 77.5%; in assay [3], 77.5% (inactive); in assay [4], 102% (inactive); in assay [5], 90.2% (inactive); in assay [6] (setting [9]), 91.4%; in assay [6] (setting [10]) it was 90.2%. In addition, the Her2 level in assay [2] is 91.5% (inactive). The differential viability (reversal) in assay [6] (H69AR cells + 2 uM doxorubicin) is -1.19% (inactive). For the same compound, the inhibition in assay [7] is -3.07% (inactive); in assay [8], -0.98% (inactive).
For `CN(C)c1nc(SCCOC(=O)c2ccccc2)nc(N(C)C)n1`, the viability in assay [1] is 96%; in assay [3], 96% (inactive); in assay [4], 82.1% (inactive); in assay [5] it was 101% (inactive); in assay [6] (setting [9]), 85%; in assay [6] (setting [10]), 101%. Also, in assay [2], the Her2 level is 80.5% (inactive). Also, the differential viability (reversal) in assay [6] (H69AR cells + 2 uM doxorubicin) is 16.4% (inactive). The inhibition is -4.47% (inactive) in assay [7] and -2.67% (inactive) in assay [8].
Regarding `NCCN1CCN(CCN)CC1`, the viability in assay [1] is 106%; in assay [3] it was 106% (inactive); in assay [4] it was 84.6% (inactive); in assay [5], 93.7% (inactive); in assay [6] (setting [9]), 81.4%; in assay [6] (setting [10]), 93.7%. Also, in assay [2], the Her2 level was 77% (inactive). Moreover, the differential viability (reversal) in assay [6] (H69AR cells + 2 uM doxorubicin) is 12.2% (inactive). The inhibition in assay [7] is -3.87% (inactive); in assay [8] it was 2.38% (inactive).
Consider `Cc1ccccc1CS(=O)(=O)CCC(=O)N1CCN(c2ccc(N3CCOCC3)nn2)CC1`, for which the viability in assay [1] was 91.5%; in assay [3] it was 91.5% (inactive); in assay [4], 97.1% (inactive); in assay [5], 103% (inactive); in assay [6] (setting [9]), 92.7%; in assay [6] (setting [10]), 103%. Further, the Her2 level in assay [2] was 81% (inactive). The differential viability (reversal) in assay [6] (H69AR cells + 2 uM doxorubicin) was 10.7% (inactive). Further, the figures for the inhibition in assay [7] and in assay [8] were -2.24% (inactive) and -0.73% (inactive), respectively.
